In ChEMBL document CHEMBL5223159, “Structural and Functional Characterization of Indane-Core CD4-Mimetic Compounds Substituted with Heterocyclic Amines” (ACS Med Chem Lett, 2023):
The source made the active and inactive calls. The calls are words filed in the database; no cut-off is given here.

Legend:
Assay type in all cases: functional, organism-based
[1] = tested on: Human immunodeficiency virus 1; assay: Antiviral activity against HIV-1 CH58TF infected in primary CD4 T cells isolated from PBMC assessed as antibody dependent cellular toxicity (ADCC) at 50 uM by cell surface staining based assay
Summary of the method: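 Primary CD4 T cells from PBMC infected with HIV-1 CH58TF for 48 h, then surface-stained with 1:1000 HIV+ plasma (n = 3) plus 50 μM compound or DMSO vehicle. Bound IgG detected with Alexa Fluor 647 anti-human IgG secondary by flow cytometry. Mean ± SEM.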

[2] = tested on: Human immunodeficiency virus 1; assay: Antiviral activity against HIV-1 CH58TF infected in primary CD4 T cells isolated from PBMC assessed as antibody dependent cellular toxicity (ADCC) by measuring killing of p24+ infected cells at 50 uM FACS-based ADCC assay; conditions: T cell
Summary of the method: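 CH58TF-infected (48 h) primary CD4 T cells from PBMC served as targets in a FACS-based ADCC assay. Plasma from 3 HIV-1-infected individuals at 1:1000, with 50 μM compound or DMSO vehicle. Read-out is killing of p24+ infected cells. Mean ± SEM.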

[3] = tested on: Human immunodeficiency virus 1; assay: Antiviral activity against HIV-1 JRFL infected in primary CD4 T cells isolated from PBMC assessed as antibody dependent cellular toxicity (ADCC) at 50 uM by cell surface staining based assay
[4] = tested on: Human immunodeficiency virus 1; assay: Antiviral activity against HIV-1 JRFL infected in HEK293T cells coexpressing firefly luciferase gene incubated for 1 hr; conditions: Human immunodeficiency virus 1, JRFL, HEK-293T
[5] = tested on: Amphotropic murine leukemia virus; assay: Antiviral activity against A-MLV infected in HEK293T cells coexpressing firefly luciferase gene incubated for 1 hr; conditions: HEK-293T
[6] = tested on: Amphotropic murine leukemia virus; assay: Antiviral activity against A-MLV assessed as inhibition of viral growth
Summary of the method: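 Control virus pseudotyped with amphotropic MLV Env, tested at concentrations up to 100 μM.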

[7] = tested on: Human immunodeficiency virus 1; assay: Antiviral activity against HIV-1 JRFL assessed as inhibition of viral growth; conditions: Human immunodeficiency virus 1, JRFL
Summary of the method: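 IC50 against JRFL measured in triplicate. Where more than one triplicate experiment was run, the value is the mean IC50 with SEM and N triplicates.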

Row | SMILES | IC50 [4] | Activity [1] | Activity [2] | further results
1 | N=C(N)NC[C@H]1Cc2cc(CN3CCC[C@H]3C(=O)O)ccc2[C@@H]1NC(=O)C(=O)Nc1ccc(Cl)c(F)c1 | 45.1 µM |  |  | 
2 | N=C(N)NC[C@H]1Cc2cc(CN3CCC(C(N)=O)CC3)ccc2[C@@H]1NC(=O)C(=O)Nc1ccc(Cl)c(F)c1 | 33 µM |  |  | 
3 | N=C(N)NC[C@H]1Cc2cc(CN3CCC[C@H](C(=O)O)C3)ccc2[C@@H]1NC(=O)C(=O)Nc1ccc(Cl)c(F)c1 | 60 µM |  |  | 
4 | CNCc1ccc2c(c1)C[C@H](CNC(=N)N)[C@H]2NC(=O)C(=O)Nc1ccc(Cl)c(F)c1 |  |  |  | IC50 [6]: > 100 µM; IC50 [7]: 9.6 µM
5 | N=C(N)NC[C@H]1Cc2cc(CN3CCC[C@H]3CO)ccc2[C@@H]1NC(=O)C(=O)Nc1ccc(Cl)c(F)c1 | 13.5 µM | Active | Active | 
6 | N=C(N)NC[C@H]1Cc2cc(CN3CCN(c4ccc(F)cc4F)CC3)ccc2[C@@H]1NC(=O)C(=O)Nc1ccc(Cl)c(F)c1 | 50 µM |  |  | 
7 | N=C(N)NC[C@H]1Cc2cc(CN3CCC[C@@H]3C(=O)O)ccc2[C@@H]1NC(=O)C(=O)Nc1ccc(Cl)c(F)c1 | 32.4 µM |  |  | 
8 | N=C(N)NC[C@H]1Cc2ccccc2[C@@H]1NC(=O)C(=O)Nc1ccc(Cl)c(F)c1 |  |  |  | IC50 [7]: 66.8 µM
9 | N=C(N)NC[C@H]1Cc2cc(CN3CCC[C@H]3C(N)=O)ccc2[C@@H]1NC(=O)C(=O)Nc1ccc(Cl)c(F)c1 | 12 µM | Active | Active | 
10 | N#CC1CCN(Cc2ccc3c(c2)C[C@H](CNC(=N)N)[C@H]3NC(=O)C(=O)Nc2ccc(Cl)c(F)c2)CC1 | 60.7 µM |  |  | 
11 | N=C(N)NC[C@H]1Cc2cc(CN3CC[C@@H](N)C3)ccc2[C@@H]1NC(=O)C(=O)Nc1ccc(Cl)c(F)c1 | 14 µM |  |  | 

Continued by falling IC50 [4], values first:

Row | IC50 [4] | SMILES | Activity [1] | Activity [2] | further results
12 | 11.1 µM | N=C(N)NC[C@H]1Cc2cc(CN3CCC[C@@H]3CO)ccc2[C@@H]1NC(=O)C(=O)Nc1ccc(Cl)c(F)c1 | Active | Active | 
13 | 10.2 µM | N=C(N)NC[C@H]1Cc2cc(CN3CC[C@@H](O)C3)ccc2[C@@H]1NC(=O)C(=O)Nc1ccc(Cl)c(F)c1 | Active | Active | 
14 | 10.1 µM | N=C(N)NC[C@H]1Cc2cc(CN3CC[C@H](N)C3)ccc2[C@@H]1NC(=O)C(=O)Nc1ccc(Cl)c(F)c1 |  |  | 
15 | 9.2 µM | N=C(N)NC[C@H]1Cc2cc(CN3CC[C@H](O)C3)ccc2[C@@H]1NC(=O)C(=O)Nc1ccc(Cl)c(F)c1 | Active | Active | 
16 | 7.5 µM | N=C(N)NC[C@H]1Cc2cc(CN[C@H]3CNC[C@@H]3O)ccc2[C@@H]1NC(=O)C(=O)Nc1ccc(Cl)c(F)c1 | Active | Active | 
17 | 6.4 µM | COC(=O)[C@@H]1C[C@@H](O)CN1Cc1ccc2c(c1)C[C@H](CNC(=N)N)[C@H]2NC(=O)C(=O)Nc1ccc(Cl)c(F)c1 | Active | inactive | Activity [3]: inactive
18 | 5.5 µM | N=C(N)NC[C@H]1Cc2cc(CN3CCCCC3)ccc2[C@@H]1NC(=O)C(=O)Nc1ccc(Cl)c(F)c1 |  |  | IC50 [5]: > 100 µM
19 | 4 µM | N=C(N)NC[C@H]1Cc2cc(CN3CCNCC3)ccc2[C@@H]1NC(=O)C(=O)Nc1ccc(Cl)c(F)c1 | Active | Active | IC50 [5]: > 100 µM
20 | 4 µM | N=C(N)NC[C@H]1Cc2cc(CN3CCCC3)ccc2[C@@H]1NC(=O)C(=O)Nc1ccc(Cl)c(F)c1 | Active | Active | IC50 [5]: > 100 µM
